# A selection: hits, their analogues and other compounds. The true share with any hit is near 3.5%.
# RGS4 pot = RGS4 potentiation or activation; HEK293 M3R/inducible RGS4, carbachol calcium flux Fluo4; stronger effect = lower value; B-score at 10 µM; actives 0.92% (n = 310,000);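 active = B-score of the integrated calcium signal more than 4 SD below the library mean, with starting fluorescence not abnormally high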;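 note: negative B-score means reduced calcium response which marks RGS4 activation or potentiation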
#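 Test system: HEK293 cells with stable M3R and inducible RGS4; also added: carbachol at ECmax as muscarinic agonist stimulus; schedule: dye loading 30 min 37 °C, buffer rest 30 min RT; technique: kinetic calcium fluorescence imaging with Fluo4-AM dye, 2 µM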
# RGS4 inh = inhibitors of human RGS4; B-score at 10 µM; HEK293 M3R/RGS4 inducible, Fluo-4 calcium flux; stronger effect = higher value; triggered by carbachol at its EC20; actives 0.45% (n = 310,000); P49798; AID 463165;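 active = B-score, a plate-corrected calcium signal, over three deviations above library mean, with baseline fluorescence within five deviations of library mean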;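 note: RGS4 expression induced by doxycycline in cells with stable M3 receptor; B-score is computed from the integrated fluorescence ratio over baseline after carbachol; higher B-score means a larger calcium signal and so more RGS4 inhibition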
# Target sequence (P49798 whole entry, looked up): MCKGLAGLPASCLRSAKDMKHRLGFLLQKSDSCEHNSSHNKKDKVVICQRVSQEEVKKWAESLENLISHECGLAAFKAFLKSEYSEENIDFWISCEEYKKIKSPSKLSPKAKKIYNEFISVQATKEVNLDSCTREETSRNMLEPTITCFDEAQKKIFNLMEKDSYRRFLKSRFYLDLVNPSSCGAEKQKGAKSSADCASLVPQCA
# MrgX1 ag = human MrgX1 receptor agonism, primary screen. B-score at 10 µM. MrgX1-HEK293 cells, Fluo-4 calcium fluorescence, agonist mode; stronger effect = higher value. Q96LB2. AID 588627. actives 0.44% (n = 310,000);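 active = calcium response B-score plate-corrected fluorescence ratio at least 3 library SD, with starting fluorescence B-score inside 5 SD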
# Target sequence (Q96LB2 whole entry, looked up): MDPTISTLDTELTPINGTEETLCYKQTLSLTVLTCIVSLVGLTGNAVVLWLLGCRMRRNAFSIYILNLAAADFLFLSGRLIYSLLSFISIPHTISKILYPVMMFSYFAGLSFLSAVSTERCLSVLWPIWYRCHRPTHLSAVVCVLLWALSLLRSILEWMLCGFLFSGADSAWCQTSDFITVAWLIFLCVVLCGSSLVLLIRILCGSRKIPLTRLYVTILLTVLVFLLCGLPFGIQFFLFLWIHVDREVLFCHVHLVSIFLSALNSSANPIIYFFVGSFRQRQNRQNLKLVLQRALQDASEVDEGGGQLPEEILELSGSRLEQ
#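 times = overnight plating, then 30 min 37 °C plus 30 min room-temperature dye loading | assay system = stable human MrgX1 HEK293 cell line | input = fifteen thousand cells per well | signal = kinetic calcium dye fluorescence, Fluo-4 NW | dosing = compound delivered in addition one of three | read-out = B-scored fluorescence response ratio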
# MrgX1 allo act = human MrgX1 positive allosteric modulation, primary screen | MrgX1-HEK293, Fluo-4 calcium flux, FDSS; stronger effect = higher value | B-score at 10 µM | actives 0.63% (n = 310,000) | AID 588675;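 active = plate-corrected calcium response at least 3 library SD above typical, normal starting fluorescence, not activating the receptor alone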;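 note: compound read alongside a low EC10 to EC30 dose of BAM8-22 agonist; peak minus trough fluorescence over baseline measured at the second addition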
# MrgX1 antagonist = blocks BAM8-22 activation of human MrgX1 receptor. AID 588676. actives 1.3% (n = 310,000). MRGX1-HEK293 calcium flux, Fluo-4, BAM8-22 antagonism; stronger effect = lower value. B-score at 10 µM;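 active = calcium-response B-score plate-corrected more than 3 library SD below zero, starting fluorescence within 5 deviations, no agonist response on first addition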;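 note: peak minus trough fluorescence over baseline after final BAM8-22 challenge near maximal dose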
# RGS4 inh valid = validation of RGS4 inhibitors. calcium response, % at 10 µM. actives 65% (n = 1,700). HEK293 M3R/RGS4, carbachol calcium Fluo-4 fluorescence; carbachol added at its EC20; 0 = buffer wells, 100 = carbachol control. AID 492999. shares compounds with RGS4 inh;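 active = duplicate-averaged calcium response above the buffer-only control mean plus 5 SD of those controls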;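 note: integrated fluorescence ratio F max minus min over baseline F0; higher response in RGS4-induced cells means RGS4 inhibition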
# M3R Ca ctr = non-induced cell nonspecific activity of RGS4 inhibitors; shares compounds with RGS4 inh; HEK293 M3R non-induced, carbachol calcium Fluo-4; submaximal (EC20) carbachol stimulus; buffer wells 0%, carbachol control wells 100%; activity (percent), % at 10 µM; actives 20% (n = 1,900); call rule not given here;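 note: RGS4 induction absent so cells express M3R without RGS4; higher means more calcium signal and flags a non-specific hit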
# M3R basal Ca ctr = signal in non-induced cells without carbachol, RGS4 inhibitor counter-screen. HEK293 M3R/RGS4 non-induced, Fluo-4 calcium, no carbachol; normalised: buffer wells 0%, carbachol wells 100%. calcium response (agonist-mode artifact), % at 10 µM. AID 493001. shares compounds with RGS4 inh. actives 22% (n = 1,900);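 active = duplicate-averaged calcium rise in uninduced cells above buffer wells' mean plus 5 SD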
# * = called active by the depositor; i = inactive; / = no result shown.
SMILES,RGS4 pot,RGS4 inh,MrgX1 ag,MrgX1 allo act,MrgX1 antagonist,RGS4 inh valid,M3R Ca ctr,M3R basal Ca ctr
COc1ccc(CCN2CC(C(=O)NCCc3cccc(F)c3)CCC2=O)cc1 (stereo not given),i,i,/,/,/,/,/,/
CCOC(=O)/C(C#N)=C\c1cn(C)c2ccccc12,i,i,i,i,i,/,/,/
COc1ccc(OCCCC(=O)NCC(C)C)cc1,i,i,i,i,i,/,/,/
CCn1nc(NS(=O)(=O)c2ccccc2)c2cc3cccc(C)c3nc21,i,i,i,i,i,/,i,i
COc1cc(/C=C(/C(=O)c2cccs2)c2nc3ccccc3[nH]2)ccc1O,i,9.2*,i,i,i,18.5%*,i,i
CSCCC(NS(=O)(=O)c1ccccc1)C(=O)OCc1cc(=O)oc2cc(O)ccc12 (stereo not given),i,i,i,i,i,/,/,/
Cn1c(=O)c2c(-c3ccccc3)n(-n3cnnc3)cc2n(C)c1=O,i,5.43*,i,i,i,11.0%*,i,i
Cc1cc(N2CCOCC2)n2ncc(-c3ccc(Cl)cc3)c2n1,i,i,i,i,i,i,i,i
CCn1nc(NS(=O)(=O)c2ccc([N+](=O)[O-])cc2)c2cc3ccccc3nc21,i,i,i,i,i,/,i,i
CCCCn1c(/N=C/c2ccc(N(C)C)cc2)nc2ccccc21,i,i,i,i,i,/,/,/
COc1ccc(/C=N/NC(=O)c2nnn(-c3nonc3N)c2-c2cccc(OC)c2)cc1,i,i,i,7.2*,i,/,30.5%*,8.0%*
CCn1c(SCC(=O)OC)nc2sc3c(c2c1=O)CC(C)(C)OC3,i,i,i,i,i,/,/,/
CCSc1nc(C(F)(F)F)cc(=O)n1-c1ccccc1,i,i,i,i,i,/,/,/
Cn1cccc1/C=N/NC(=O)c1cc2ccccc2cc1O,i,i,i,i,i,/,/,/
CCOC(=O)Cc1csc(NC(=S)NC(=O)C(C)(C)C)n1,i,i,i,i,i,/,/,/
CCCCn1c(/N=C/c2c[nH]c3ccccc23)nc2ccccc21,i,i,i,i,i,/,i,i
Cc1cccc2cc(CNCC3CCCO3)c(Cl)nc12 (stereo not given),i,i,i,i,i,/,/,/
COc1ccc(C2CC(c3ccccc3)=NN2c2ccc(S(N)(=O)=O)cc2)cc1OC (stereo not given),i,8.46*,i,i,i,53.0%*,66.0%*,i
CCOC(=O)Cn1c(=O)oc2cc(S(=O)(=O)NCc3cccs3)ccc21,i,i,i,i,i,/,/,/
CS(=O)(=O)Nc1nc2ccccc2[nH]1,i,i,i,i,i,/,/,/
O=C(N/N=C/c1c[nH]c2ccccc12)C1CC1c1ccccc1 (stereo not given),i,5.58*,i,i,i,9.5%*,36.0%*,11.0%*
COC(=O)C1=C(C)N(C)C(=O)NC1c1ccc(C)cc1 (stereo not given),i,i,i,i,i,/,/,/
COc1cc(/C=N/NC(=S)Nc2cccc(Cl)c2C)ccc1OCC(=O)N1CC(C)OC(C)C1 (stereo not given),i,12.9*,i,i,i,i,i,i
COc1ccc(Cl)cc1S(=O)(=O)N1CCCC(C(=O)N2CCOCC2)C1 (stereo not given),i,i,i,i,i,i,i,i
CCO[C@@H]1OC(C(=O)NC2CC2)=C[C@H](c2ccc(C(F)(F)F)cc2)[C@H]1CCCO,i,i,i,i,i,/,/,/
SMILES,RGS4 pot,RGS4 inh,MrgX1 ag,MrgX1 allo act,MrgX1 antagonist,RGS4 inh valid,M3R Ca ctr,M3R basal Ca ctr
CCOC(=O)[C@@H]1[C@H]2COc3ccccc3[C@@H]2N2C(=O)N(c3ccc(F)cc3)C(=O)[C@]12C,i,i,i,i,i,i,i,i
CNc1nc(N)c([N+](=O)[O-])c(NC2CCCCC2)n1,i,6.01*,i,i,i,32.0%*,39.0%*,i
Oc1c(Br)cccc1/C=N/c1ncn[nH]1,i,4.67*,i,i,i,7.5%*,i,i
Oc1ccc(-c2csc(Nc3ccccn3)n2)cc1,i,i,i,i,i,i,i,i
COc1ccc(C(=O)/C=C/Sc2nc3ccccc3o2)cc1,i,24.4*,i,i,i,9.5%*,i,i
COCCN(C(=O)c1ccccc1F)c1nnc(-c2ccc(OC)cc2)s1,i,i,i,i,i,/,/,/
CC1=C(CO)C(=O)OC([C@@H](C)C2CC[C@H]3C4C[C@H]5O[C@]56[C@@H](O)C=CC(=O)[C@]6(C)C4CC[C@]23C)C1 (stereo not given in full),i,13.5*,i,i,i,31.5%*,i,i
O=C(c1ccc(Cl)c(Cl)c1)N1CCN(c2ccccn2)CC1,i,i,i,i,i,/,/,/
CC(C)=CCC12Oc3cc(O)ccc3C1(O)Oc1cc(O)c([C@H]3C=C(C)CC(c4ccc(O)cc4O)[C@H]3C(=O)c3ccc(O)cc3O)c(O)c1C2=O (stereo not given in full),i,15.1*,i,i,i,24.0%*,i,i
CC(=O)Nc1ccc(S(=O)(=O)NC(C)(C#N)C2CC2)cc1 (stereo not given),i,i,i,i,i,/,/,/
CCSc1cc(N2CCCC2)nc(-c2ccccc2)n1,i,i,i,i,i,/,/,/
O=C(NC1CCCC1)c1cc(COc2ccc3ncccc3c2)on1,i,i,i,i,i,/,/,/
COCc1cc(=O)[nH]c2c1c(-c1ccccc1)nn2C,i,i,i,i,i,/,/,/
Cc1ccccc1CC(=O)N1CCCC1,i,i,i,i,i,/,/,/

# From PubChem BioAssay
